# From ChEMBL document CHEMBL3098017, “Discovery and in Vivo Evaluation of Potent Dual CYP11B2 (Aldosterone Synthase) and CYP11B1 Inhibitors” (ACS Med Chem Lett, 2013)
# Tested on: Rattus norvegicus
# Test: Reduction of angiotensin 2-stimulated plasma aldosterone time-weighted average (0 to 8 hrs) in Sprague-Dawley rat at 1 mg/kg, po
# Type: functional
# Design: scale not given: the % may be the effect or the level left
# Conditions: not given
# Method in brief: (§1)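 Angiotensin-II infusion in Sprague–Dawley rats (n = 3) raised baseline plasma aldosterone; oral dosing in corn starch/water or HCl (1.5 equiv of 1 N)/cornstarch/water; plasma sampled at set times; time-weighted average drug level 0–8 h; time-weighted average % fall in plasma aldosterone from baseline.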
row,SMILES,Activity [%]
1,Fc1ccc(-c2ccccc2[C@H]2CCCCc3cncn32)cc1,73
2,c1ccc(-c2ccccc2[C@H]2CCCCc3cncn32)cc1,27
3,N#Cc1ccc([C@H]2CCCCc3cncn32)c(F)c1,69
4,COC(=O)[C@]1(c2ccc(C#N)cc2Cl)CCc2cncn21,81
5,COc1cc(C#N)ccc1[C@@]1(C(=O)N(C)Cc2ccc(F)cc2)CCc2cncn21,35
6,N#Cc1ccc([C@H]2CCc3cncn32)c(Cl)c1,51
7,COc1cc(C#N)ccc1[C@H]1CCc2cncn21,50
8,N#Cc1ccc([C@H]2CCCCc3cncn32)c(-c2ccc(F)cc2)c1,66
9,N#Cc1ccc([C@H]2CCc3cncn32)c(F)c1 [OSILODROSTAT],65

# Tested on: Rattus norvegicus
# Test: Time-weighted average (0 to 8 hrs) in Sprague-Dawley rat at 1 mg/kg, po
# Type: ADME, organism-based
# Design: dose 1 mg/kg, route oral
# Conditions: in vivo
# Method in brief: as §1
row,SMILES,Cave [nM]
1,Fc1ccc(-c2ccccc2[C@H]2CCCCc3cncn32)cc1,152
2,c1ccc(-c2ccccc2[C@H]2CCCCc3cncn32)cc1,4
3,COC(=O)[C@]1(c2ccc(C#N)cc2Cl)CCc2cncn21,6
4,COc1cc(C#N)ccc1[C@@]1(C(=O)N(C)Cc2ccc(F)cc2)CCc2cncn21,15
5,N#Cc1ccc([C@H]2CCc3cncn32)c(Cl)c1,152
6,COc1cc(C#N)ccc1[C@H]1CCc2cncn21,33
7,N#Cc1ccc([C@H]2CCCCc3cncn32)c(-c2ccc(F)cc2)c1,6
8,N#Cc1ccc([C@H]2CCc3cncn32)c(F)c1 [OSILODROSTAT],377

# Tested on: not listed separately
# Test: Oral bioavailability in Sprague-Dawley rat at 1 mg/kg
# Type: ADME, organism-based
# Conditions: in vivo
# Method in brief: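 Sprague–Dawley rats (n = 3), oral dose in corn starch/water or HCl (1.5 equiv of 1 N)/cornstarch/water; %F calculated against a 0.3 mg/kg intra-arterial dose.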
row,SMILES,bioavailability [%]
1,Fc1ccc(-c2ccccc2[C@H]2CCCCc3cncn32)cc1,8
2,c1ccc(-c2ccccc2[C@H]2CCCCc3cncn32)cc1,< 1
3,COC(=O)[C@]1(c2ccc(C#N)cc2Cl)CCc2cncn21,1
4,COc1cc(C#N)ccc1[C@@]1(C(=O)N(C)Cc2ccc(F)cc2)CCc2cncn21,8
5,N#Cc1ccc([C@H]2CCc3cncn32)c(Cl)c1,59
6,COc1cc(C#N)ccc1[C@H]1CCc2cncn21,18
7,N#Cc1ccc([C@H]2CCCCc3cncn32)c(-c2ccc(F)cc2)c1,1
8,N#Cc1ccc([C@H]2CCc3cncn32)c(F)c1 [OSILODROSTAT],42

# Biological target: T1, Cytochrome P450 11B1, mitochondrial (Rattus norvegicus, UniProt P15393)
# T1 sequence (P15393 whole entry): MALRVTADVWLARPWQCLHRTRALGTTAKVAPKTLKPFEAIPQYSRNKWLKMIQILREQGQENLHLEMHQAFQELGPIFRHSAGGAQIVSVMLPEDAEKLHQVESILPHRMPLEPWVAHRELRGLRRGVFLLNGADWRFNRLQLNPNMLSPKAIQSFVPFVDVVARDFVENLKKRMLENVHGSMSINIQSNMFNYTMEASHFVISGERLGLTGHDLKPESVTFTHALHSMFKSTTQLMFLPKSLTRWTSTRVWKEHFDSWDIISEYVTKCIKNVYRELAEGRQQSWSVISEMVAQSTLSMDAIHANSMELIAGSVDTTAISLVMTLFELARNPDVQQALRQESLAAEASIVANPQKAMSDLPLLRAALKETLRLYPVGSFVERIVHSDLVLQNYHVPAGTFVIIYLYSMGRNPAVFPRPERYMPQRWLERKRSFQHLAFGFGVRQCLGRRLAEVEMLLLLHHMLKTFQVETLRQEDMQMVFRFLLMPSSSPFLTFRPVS
# Test: Inhibition of rat recombinant CYP11B1 using 11-deoxycortisol as substrate by cell-based assay
# Conditions: not given
row,SMILES,IC50 [nM]
1,Cc1cc(C#N)ccc1[C@H]1CCc2cncn21,386
2,N#Cc1ccc([C@H]2CCCCc3cncn32)c(-c2ccc(F)cc2)c1,0.3

# Biological target: T2, Cytochrome P450 11B2, mitochondrial (Rattus norvegicus, UniProt P30099)
# T2 sequence (P30099 whole entry): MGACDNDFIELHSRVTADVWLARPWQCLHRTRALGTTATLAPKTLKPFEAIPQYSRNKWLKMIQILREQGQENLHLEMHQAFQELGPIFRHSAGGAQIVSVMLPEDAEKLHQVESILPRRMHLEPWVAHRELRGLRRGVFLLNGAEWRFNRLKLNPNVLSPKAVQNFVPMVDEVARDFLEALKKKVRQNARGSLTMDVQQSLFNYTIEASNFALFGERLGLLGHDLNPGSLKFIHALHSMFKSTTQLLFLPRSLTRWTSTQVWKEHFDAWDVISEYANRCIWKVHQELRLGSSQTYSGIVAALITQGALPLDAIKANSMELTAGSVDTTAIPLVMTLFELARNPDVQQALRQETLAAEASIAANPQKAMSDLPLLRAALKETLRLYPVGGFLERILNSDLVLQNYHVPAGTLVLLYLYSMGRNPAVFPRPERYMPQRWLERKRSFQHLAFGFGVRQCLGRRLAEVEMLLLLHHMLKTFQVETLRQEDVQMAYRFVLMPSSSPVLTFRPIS
# Test: Inhibition of rat recombinant CYP11B2 using 11-deoxycorticosterone as substrate by cell-based assay
# Conditions: not given
row,SMILES,IC50 [nM]
1,Cc1cc(C#N)ccc1[C@H]1CCc2cncn21,24
2,N#Cc1ccc([C@H]2CCCCc3cncn32)c(-c2ccc(F)cc2)c1,1
3,N#Cc1ccc([C@H]2CCc3cncn32)c(F)c1 [OSILODROSTAT],111

# Biological target: T3, Cytochrome P450 11B1, mitochondrial (Homo sapiens, UniProt P15538)
# T3 sequence (P15538 whole entry): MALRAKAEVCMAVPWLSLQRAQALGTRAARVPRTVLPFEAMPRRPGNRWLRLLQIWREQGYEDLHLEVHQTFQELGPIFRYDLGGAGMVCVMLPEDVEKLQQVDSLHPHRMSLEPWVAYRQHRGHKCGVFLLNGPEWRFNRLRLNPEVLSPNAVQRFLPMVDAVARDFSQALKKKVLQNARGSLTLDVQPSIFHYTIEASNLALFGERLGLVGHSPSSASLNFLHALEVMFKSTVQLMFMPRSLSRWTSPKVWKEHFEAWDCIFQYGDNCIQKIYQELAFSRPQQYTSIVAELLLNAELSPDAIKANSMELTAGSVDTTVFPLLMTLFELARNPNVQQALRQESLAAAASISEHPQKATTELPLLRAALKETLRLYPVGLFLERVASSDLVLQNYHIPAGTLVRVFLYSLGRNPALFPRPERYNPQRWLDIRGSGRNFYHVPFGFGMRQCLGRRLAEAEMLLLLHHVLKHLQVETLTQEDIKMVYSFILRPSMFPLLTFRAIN
# Test: Inhibition of human recombinant CYP11B1 using 11-deoxycortisol as substrate by cell-based assay
# Conditions: not given
row,SMILES,IC50 [nM]
1,N#Cc1ccc([C@H]2CCCCc3cncn32)c(F)c1,7.2
2,N#Cc1ccc([C@@]2(C(=O)OCc3ccc(F)cc3)CCc3cncn32)c(Cl)c1,< 0.1
3,Cc1cc(C#N)ccc1[C@H]1CCc2cncn21,1.5
4,N#Cc1ccc([C@H]2CCCCc3cncn32)c(-c2ccc(F)cc2)c1,0.3

# Biological target: T4, Cytochrome P450 11B2, mitochondrial (Homo sapiens, UniProt P19099)
# T4 sequence (P19099 whole entry): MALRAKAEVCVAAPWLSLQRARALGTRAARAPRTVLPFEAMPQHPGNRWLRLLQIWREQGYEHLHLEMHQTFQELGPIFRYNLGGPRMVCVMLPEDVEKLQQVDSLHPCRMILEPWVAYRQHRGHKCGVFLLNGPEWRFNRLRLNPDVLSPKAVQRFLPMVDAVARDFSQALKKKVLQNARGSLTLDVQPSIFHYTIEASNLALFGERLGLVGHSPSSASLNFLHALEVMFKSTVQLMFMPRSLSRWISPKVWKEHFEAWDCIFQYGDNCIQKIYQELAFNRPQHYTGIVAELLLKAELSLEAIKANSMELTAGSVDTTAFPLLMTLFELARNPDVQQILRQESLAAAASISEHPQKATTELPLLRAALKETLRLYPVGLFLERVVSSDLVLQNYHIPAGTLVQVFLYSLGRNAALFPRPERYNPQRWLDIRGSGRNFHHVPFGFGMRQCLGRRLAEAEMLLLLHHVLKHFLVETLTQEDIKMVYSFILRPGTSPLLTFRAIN
# Test: Inhibition of human recombinant CYP11B2 using 11-deoxycorticosterone as substrate by cell-based assay
# Conditions: not given
row,SMILES,IC50 [nM]
1,N#Cc1ccc([C@H]2CCCCc3cncn32)c(F)c1,3.2
2,N#Cc1ccc([C@@]2(C(=O)OCc3ccc(F)cc3)CCc3cncn32)c(Cl)c1,3.8
3,Cc1cc(C#N)ccc1[C@H]1CCc2cncn21,0.9
4,N#Cc1ccc([C@H]2CCCCc3cncn32)c(-c2ccc(F)cc2)c1,0.4

# Biological target: T5, CYP19 (aromatase) (Homo sapiens, UniProt P11511)
# T5 sequence (P11511 whole entry): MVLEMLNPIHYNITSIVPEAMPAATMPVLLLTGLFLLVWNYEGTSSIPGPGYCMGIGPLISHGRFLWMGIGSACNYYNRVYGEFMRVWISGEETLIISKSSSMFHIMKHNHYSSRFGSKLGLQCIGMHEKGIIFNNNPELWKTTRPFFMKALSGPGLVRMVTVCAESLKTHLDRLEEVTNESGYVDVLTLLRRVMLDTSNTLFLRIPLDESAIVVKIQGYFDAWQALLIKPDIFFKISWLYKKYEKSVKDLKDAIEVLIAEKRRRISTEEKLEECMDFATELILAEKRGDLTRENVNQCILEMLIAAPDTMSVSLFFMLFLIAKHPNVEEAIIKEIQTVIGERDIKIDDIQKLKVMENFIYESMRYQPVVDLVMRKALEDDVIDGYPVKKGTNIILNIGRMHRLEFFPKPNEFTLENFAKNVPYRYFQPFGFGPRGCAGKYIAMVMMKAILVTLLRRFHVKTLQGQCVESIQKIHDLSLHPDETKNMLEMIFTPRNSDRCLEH
# Test: Inhibition of human CYP19 at 1 uM preincubated for 10 mins followed by protein addition measured after 90 mins by fluorimetric analysis relative to control
# Conditions: not given
row,SMILES,"inhibition at 1.5 h, 1 µM [%]"
1,N#Cc1ccc([C@H]2CCCCc3cncn32)c(Cl)c1,100
2,N#Cc1ccc([C@@]2(C(=O)OCc3ccc(F)cc3)CCc3cncn32)c(Cl)c1,95
3,COc1cc(C#N)ccc1[C@@]1(C(=O)N(C)Cc2ccc(F)cc2)CCc2cncn21,45
4,COc1cc(C#N)ccc1[C@H]1CCc2cncn21,80
5,Cc1cc(C#N)ccc1[C@H]1CCc2cncn21,87

# Biological target: T6, Aromatase (Homo sapiens, UniProt P11511)
# T6 sequence (P11511 whole entry): T5 sequence (P11511 whole entry)
# Conditions: not given
row,SMILES,IC50 [nM]
1,N#Cc1ccc([C@H]2CCCCc3cncn32)c(F)c1,1100
2,COC(=O)[C@]1(c2ccc(C#N)cc2Cl)CCc2cncn21,50

# Biological target: T4, Cytochrome P450 11B2, mitochondrial
# Test: Inhibition of CYP11B2 in human NCI-H295R cells assessed as inhibition of angiotensin-2-induced aldosterone production after 24 hrs by RIA
# Type: cell-based
# Conditions: not given
row,SMILES,IC50 [nM]
1,Fc1ccc(-c2ccccc2[C@H]2CCCCc3cncn32)cc1,2
2,c1ccc(-c2ccccc2[C@H]2CCCCc3cncn32)cc1,2
3,N#Cc1ccc([C@H]2CCCCc3cncn32)c(F)c1,42
4,N#Cc1ccc([C@H]2CCCCc3cncn32)c(Cl)c1,16
5,COC(=O)[C@]1(c2ccc(C#N)cc2Cl)CCc2cncn21,17
6,N#Cc1ccc([C@@]2(C(=O)OCc3ccc(F)cc3)CCc3cncn32)c(Cl)c1,1.5
7,COc1cc(C#N)ccc1[C@@]1(C(=O)N(C)Cc2ccc(F)cc2)CCc2cncn21,5
8,N#Cc1ccc([C@H]2CCc3cncn32)c(Cl)c1,13
9,COc1cc(C#N)ccc1[C@H]1CCc2cncn21,5
10,Cc1cc(C#N)ccc1[C@H]1CCc2cncn21,8
11,N#Cc1ccc([C@H]2CCCCc3cncn32)c(-c2ccc(F)cc2)c1,1

# Biological target: Cytochrome P450 2D6 (Homo sapiens, UniProt P10635)
# Sequence (P10635 whole entry): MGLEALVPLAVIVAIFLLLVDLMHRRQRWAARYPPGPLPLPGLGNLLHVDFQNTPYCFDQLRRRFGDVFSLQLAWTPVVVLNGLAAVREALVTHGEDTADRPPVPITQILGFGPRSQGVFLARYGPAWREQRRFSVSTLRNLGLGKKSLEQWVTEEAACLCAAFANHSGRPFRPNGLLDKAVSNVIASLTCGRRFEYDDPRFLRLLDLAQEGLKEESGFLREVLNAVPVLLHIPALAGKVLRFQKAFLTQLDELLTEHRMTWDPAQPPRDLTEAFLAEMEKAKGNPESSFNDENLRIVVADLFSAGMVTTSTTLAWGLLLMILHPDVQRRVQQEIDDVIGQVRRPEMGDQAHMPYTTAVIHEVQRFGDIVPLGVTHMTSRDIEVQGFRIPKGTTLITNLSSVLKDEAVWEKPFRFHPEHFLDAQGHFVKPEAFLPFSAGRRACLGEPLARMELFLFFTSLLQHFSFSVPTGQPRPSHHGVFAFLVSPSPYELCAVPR
# Conditions: not given
row,SMILES,IC50 [nM]
1,N#Cc1ccc([C@H]2CCc3cncn32)c(F)c1 [OSILODROSTAT],> 10000

# Biological target: Cytochrome P450 2C9 (Homo sapiens, UniProt P11712)
# Sequence (P11712 whole entry): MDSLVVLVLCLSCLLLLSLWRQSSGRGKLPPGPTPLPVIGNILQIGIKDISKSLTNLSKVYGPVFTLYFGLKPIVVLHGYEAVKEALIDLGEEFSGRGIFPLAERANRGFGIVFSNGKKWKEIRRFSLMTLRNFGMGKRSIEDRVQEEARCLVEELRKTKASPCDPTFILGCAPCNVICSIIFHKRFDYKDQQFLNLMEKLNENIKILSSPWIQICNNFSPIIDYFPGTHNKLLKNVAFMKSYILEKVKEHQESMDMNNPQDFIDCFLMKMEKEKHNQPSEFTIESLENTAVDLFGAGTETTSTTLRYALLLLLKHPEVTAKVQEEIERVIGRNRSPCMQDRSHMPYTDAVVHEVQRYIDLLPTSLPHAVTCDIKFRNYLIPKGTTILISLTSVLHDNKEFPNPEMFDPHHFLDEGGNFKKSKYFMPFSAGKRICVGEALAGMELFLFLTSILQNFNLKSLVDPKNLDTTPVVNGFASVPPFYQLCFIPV
# Conditions: not given
row,SMILES,IC50 [nM]
1,N#Cc1ccc([C@H]2CCc3cncn32)c(F)c1 [OSILODROSTAT],> 10000
